Measured values as given in ChEMBL document CHEMBL2086314, “Synthesis and anticonvulsant activity of new N-Mannich bases derived from 3-(2-fluorophenyl)- and 3-(2-bromophenyl)-pyrrolidine-2,5-diones. Part II” (Bioorg Med Chem, 2012).
Calls of active or inactive are those of the source. No cut-off for these calls is given here.

Assays:
[1] = tested on: Rattus norvegicus; assay: Neurotoxicity in Sprague-Dawley rat assessed as motor impairment at 30 mg/kg, po by rotarod test; type: toxicity, organism-based; design: dose 30 mg/kg, route oral; details: in vivo
Outline: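 Male Sprague–Dawley rats, four animals, oral 30 mg/kg in 0.5% methylcellulose/water. Motor impairment on the rotarod (failure to keep balance for 1 min) assessed alongside MES at five times from 0.25 to 4 h.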

[2] = tested on: Mus musculus; assay: Anticonvulsant activity in ip dosed CF-1 albino mouse assessed as protection from maximal electric shock-induced seizures measured after 4 hrs; type: functional; details: read-out: MED
Outline: (§1)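 Male CF-1 mice dosed ip at 30, 100 or 300 mg/kg, suspension in 0.5% methylcellulose/water. MES: corneal electrodes primed with electrolyte containing anaesthetic, 50 mA, 60 Hz, 0.2 s. Examined 0.5 and 4 h after dosing. Value is the minimum dose protecting half or more of the animals.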

[3] = tested on: Mus musculus; assay: Anticonvulsant activity in CF-1 albino mouse assessed as protection against 6 Hz psychomotor seizure at 75 mg/kg, ip measured after 0.25 hrs; type: functional; details: route intraperitoneal
Outline: (§2)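 6-Hz psychomotor seizure in male CF-1 mice, compound suspended in 0.5% methylcellulose/water, given ip (100 or 75 mg/kg). Corneal stimulation with 0.2 ms monopolar rectangular pulses at 6 Hz for 3 s, 32 mA, constant-current device. Protected if normal exploratory behaviour resumes within 10 s. Tested 0.25–4 h after dosing; value is mice protected out of four.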

[4] = tested on: Mus musculus; assay: Anticonvulsant activity in CF-1 albino mouse assessed as protection against 6 Hz psychomotor seizure at 75 mg/kg, ip measured after 2 hrs; type: functional; details: route intraperitoneal; outline: as §2
[5] = tested on: Rattus norvegicus; assay: Anticonvulsant activity in po dosed Sprague-Dawley rat assessed as protection from maximum electric shock-induced seizures; type: functional
Outline: (§3)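 Male Sprague–Dawley rats dosed orally (0.5% methylcellulose suspension). MES 150 mA, 60 Hz, 0.2 s; rotarod impairment is failure to keep balance for 1 min. Groups of eight, at the previously estimated time of peak effect, with doses varied until at least three points fell in the 10–90% range. ED50/TD50 with 95% confidence intervals from regression; PI = TD50/ED50.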

[6] = tested on: Mus musculus; assay: Neurotoxicity in CF-1 albino mouse assessed as motor impairment at 300 mg/kg, ip measured after 4 hrs by rotarod test; type: toxicity, organism-based; design: dose 300 mg/kg, route intraperitoneal; details: in vivo
Outline: (§4)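 Rotarod neurotoxicity in male CF-1 mice given ip doses of 30, 100 or 300 mg/kg (0.5% methylcellulose suspension), examined 0.5 and 4 h after dosing. Impairment means failing to hold balance on the rod for 1 min. Value is the minimum dose causing toxicity in half or more of the animals; response comments are recorded.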

[7] = tested on: Mus musculus; assay: Anticonvulsant activity in CF-1 albino mouse assessed as protection against 6 Hz psychomotor seizure at 75 mg/kg, ip measured after 4 hrs; type: functional; details: route intraperitoneal; outline: as §2
[8] = Neurotoxicity in po dosed Sprague-Dawley rat assessed as motor impairment measured at time of peak effect by rotarod test; type: toxicity, organism-based; details: in vivo; outline: as §3
[9] = tested on: Mus musculus; assay: Anticonvulsant activity in CF-1 albino mouse assessed as protection against 6 Hz psychomotor seizure at 75 mg/kg, ip measured after 1 hr; type: functional; details: route intraperitoneal; outline: as §2
[10] = tested on: Rattus norvegicus; assay: Anticonvulsant activity in Sprague-Dawley rat assessed as protection from maximum electric shock-induced seizures at 30 mg/kg, po measured after 4 hrs; type: functional
Outline: (§5)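 Male Sprague–Dawley rats, four per group, given 30 mg/kg orally as a suspension in 0.5% methylcellulose/water. MES stimulus 150 mA, 60 Hz, 0.2 s via corneal electrodes. Tested at 0.25, 0.5, 1, 2 and 4 h; value is rats protected out of four.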

[11] = tested on: Mus musculus; assay: Neurotoxicity in CF-1 albino mouse assessed as motor impairment at 300 mg/kg, ip measured after 0.5 hrs by rotarod test; type: toxicity, organism-based; design: dose 300 mg/kg, route intraperitoneal; details: in vivo; outline: as §4
[12] = organism: Rattus norvegicus; assay: Protective index, ratio of TD50 for Sprague-Dawley rat to ED50 for Sprague-Dawley rat assessed as protection from maximum electric shock-induced seizures; type: functional; outline: as §3
[13] = tested on: Mus musculus; assay: Anticonvulsant activity in CF-1 albino mouse assessed as protection against 6 Hz psychomotor seizure at 75 mg/kg, ip measured after 0.5 hrs; type: functional; details: route intraperitoneal; outline: as §2
[14] = tested on: Rattus norvegicus; assay: Anticonvulsant activity in Sprague-Dawley rat assessed as protection from maximum electric shock-induced seizures at 30 mg/kg, po measured after 2 hrs; type: functional; outline: as §5
[15] = tested on: Rattus norvegicus; assay: Anticonvulsant activity in Sprague-Dawley rat assessed as protection from maximum electric shock-induced seizures at 30 mg/kg, po measured after 0.25 hrs; type: functional; outline: as §5
[16] = tested on: Rattus norvegicus; assay: Anticonvulsant activity in Sprague-Dawley rat assessed as protection from maximum electric shock-induced seizures at 30 mg/kg, po measured after 0.5 hrs; type: functional; outline: as §5
[17] = tested on: Mus musculus; assay: Anticonvulsant activity in CF-1 albino mouse assessed as protection from maximal electric shock-induced seizures at 300 mg/kg, ip measured after 0.5 hrs; type: functional, organism-based; design: dose 300 mg/kg; outline: as §1
[18] = tested on: Rattus norvegicus; assay: Anticonvulsant activity in Sprague-Dawley rat assessed as protection from maximum electric shock-induced seizures at 30 mg/kg, po measured after 1 hr; type: functional; outline: as §5
[19] = tested on: Rattus norvegicus; assay: Anticonvulsant activity in po dosed maximum electric shock-induced Sprague-Dawley rat assessed as time of peak effect; type: functional; outline: as §3
[20] = tested on: Mus musculus; assay: Anticonvulsant activity in ip dosed CF-1 albino mouse assessed as protection from maximal electric shock-induced seizures; type: functional
Outline: (§6)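 ED50 and TD50 determined in male CF-1 mice after ip dosing (0.5% methylcellulose suspension) at the previously estimated time of peak effect. MES 50 mA, 60 Hz, 0.2 s. Groups of eight, with doses varied until at least three points fell between 10–90% protection or motor impairment. Regression gives ED50/TD50 with 95% confidence intervals; PI = TD50/ED50.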

[21] = Neurotoxicity in ip dosed CF-1 albino mouse assessed as motor impairment by rotarod test; type: toxicity, organism-based; details: in vivo
[22] = organism: Mus musculus; assay: Protective index, ratio of TD50 for CF-1 albino mouse to ED50 for CF-1 albino mouse assessed as protection from maximum electric shock-induced seizures; type: functional; outline: as §6
[23] = tested on: Mus musculus; assay: Neurotoxicity in CF-1 albino mouse assessed as motor impairment, ip measured after 4 hrs by rotarod test; type: toxicity, organism-based; details: in vivo
[24] = tested on: Mus musculus; assay: Anticonvulsant activity in ip dosed maximal electric shock-induced CF-1 albino mouse assessed as time of peak effect; type: functional; outline: as §6
[25] = tested on: Mus musculus; assay: Anticonvulsant activity in ip dosed CF-1 albino mouse assessed as protection from maximal electric shock-induced seizures measured after 0.5 hrs; type: functional; details: read-out: MED; outline: as §1
[26] = tested on: Mus musculus; assay: Neurotoxicity in ip dosed CF-1 albino mouse assessed as motor impairment measured after 0.5 hrs by rotarod test; type: toxicity, organism-based; details: in vivo; outline: as §4
[27] = tested on: Mus musculus; assay: Neurotoxicity in CF-1 albino mouse assessed as myoclonic jerks at 300 mg/kg, ip measured after 4 hrs by rotarod test; type: toxicity, organism-based; design: dose 300 mg/kg, route intraperitoneal; details: in vivo
[28] = tested on: Mus musculus; assay: Neurotoxicity in CF-1 albino mouse assessed as myoclonic jerks at 100 mg/kg, ip measured after 0.5 hrs by rotarod test; type: toxicity, organism-based; design: dose 100 mg/kg, route intraperitoneal; details: in vivo
[29] = tested on: Mus musculus; assay: Anticonvulsant activity in ip dosed CF-1 albino mouse assessed as protection against subcutaneous pentylenetetrazol-induced seizures measured after 0.5 hrs; type: functional; details: read-out: MED
Outline: (§7)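 scPTZ test in male CF-1 mice. Compound suspended in 0.5% methylcellulose/water, ip at 30, 100 or 300 mg/kg. Pentylenetetrazole 85 mg/kg (CD97, clonic seizures lasting at least 5 s) given subcutaneously at the test time, read at 0.5 and 4 h. Value is the minimum dose protecting half or more of the animals.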

[30] = tested on: Mus musculus; assay: Anticonvulsant activity in ip dosed CF-1 albino mouse assessed as protection against subcutaneous pentylenetetrazol-induced seizures measured after 4 hrs; type: functional; details: read-out: MED; outline: as §7
[31] = tested on: Mus musculus; assay: Anticonvulsant activity in ip dosed 6 Hz psychomotor-induced seizure in CF-1 albino mouse assessed as time of peak effect; type: functional

Structure (SMILES) | Activity [1] | minimal effective dose [2] [mg/kg] | Activity [6] | Activity [10] [%] | Activity [11] | Activity [14] [%] | Activity [15] [%] | Activity [16] [%] | Activity [17] | Activity [18] [%] | TD50 [21] [mg/kg] | also measured
O=C1CC(c2ccccc2Br)C(=O)N1CN1CCN(c2cccc(Cl)c2)CC1 (racemic) | Non-toxic | 100 | Non-toxic | 100 | Non-toxic | 100 | 0 | 25 | inactive | 50 |  | Activity [3]: 25%; Activity [4]: 25%; ED50 [5]: 26.4 mg/kg; Activity [7]: 25%; TD50 [8]: 126 mg/kg; Activity [9]: 25%; Ratio TD50/ED50 [12]: 4.77; Activity [13]: 25%; Time [19]: 4 h
O=C1CC(c2ccccc2F)C(=O)N1CN1CCN(c2ccc(F)cc2)CC1 (racemic) | Non-toxic | 30 |  | 50 | Non-toxic | 25 | 0 | 0 | inactive | 0 | 166 | ED50 [20]: 101 mg/kg; Ratio TD50/ED50 [22]: 1.65; MTC [23]: 300 mg/kg; Time [24]: 4 h
Cl.Cl.O=C1CC(c2ccccc2Br)C(=O)N1CN1CCN(CCO)CC1 (racemic) | Non-toxic | 100 | Non-toxic | 25 |  | 0 | 25 | 25 |  | 0 |  | minimal effective dose [25]: 100 mg/kg; MTC [26]: 300 mg/kg; Activity [27]: Toxic; Activity [28]: Toxic; minimal effective dose [29]: 100 mg/kg; minimal effective dose [30]: 300 mg/kg
CC[C@@H](C(N)=O)N1CCCC1=O |  |  |  |  |  |  |  |  |  |  | > 500 | Time [31]: 1 h
